From PubChem BioAssay
WT yeast gro inh – growth inhibition of WT strain, primary screen, mitochondrial fusion inhibitor project, WT and mutant strains, chemical genetic | mitochondrial fusion phenotypic screen | AID 1362, 2008 | inhibition, % at 10 µM | 190,000 compounds, 2.1% hits; in the data active means inhibition above about 58%; tested in S. cerevisiae
Arbovirus inh – antivirals against arbovirus infection, primary screen, cell-based, full library, 10K replicate subset; inhibition, % at 10 µM; 200,000 compounds, 0.37% hits; arbovirus infection cell-based antiviral screen; in the data active means inhibition above about 30%
NCF1 inh – p47phox/p22phox peptide binding inhibitors, primary screen, biochemical, uHTS, NADPH oxidase regulatory subunit; fluorescence polarization, 2 h; 220,000 compounds, 0.53% hits; inhibition, % at 24.7 µM; Neutrophil cytosol factor 1 (Homo sapiens), P14598;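 active means inhibition above about 30%, limit read from the data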;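 further: 0% = p47phox with labelled peptide and 100% = labelled peptide alone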
Target sequence (P14598 whole entry, looked up): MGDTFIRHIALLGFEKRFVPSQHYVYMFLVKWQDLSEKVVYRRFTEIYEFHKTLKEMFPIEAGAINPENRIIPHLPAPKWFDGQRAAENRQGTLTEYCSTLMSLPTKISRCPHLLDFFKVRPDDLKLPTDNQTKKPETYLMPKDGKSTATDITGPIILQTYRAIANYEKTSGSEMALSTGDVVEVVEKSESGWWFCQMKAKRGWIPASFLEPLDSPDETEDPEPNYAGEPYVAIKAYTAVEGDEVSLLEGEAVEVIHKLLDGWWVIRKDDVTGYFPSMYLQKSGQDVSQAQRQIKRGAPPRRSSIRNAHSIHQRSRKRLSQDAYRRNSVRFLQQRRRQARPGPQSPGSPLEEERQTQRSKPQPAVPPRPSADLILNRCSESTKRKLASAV
RAM inhibit – inhibitors of the yeast RAM network, primary screen, dse1pr::URA3 reporter, 5-FOA selection | 190,000 compounds, 1.8% hits | inhibition, % at 50 µM | AID 868, 2007 | S. cerevisiae dse1pr::URA3 reporter, 5-FOA growth OD615, 2 d; analog-sensitive cbk1-as2 kinase mutant strain;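 active means inhibition above a set limit, 3 SD over mean compound inhibition, cut at about 8.4% in these data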;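 further: 0% = DMSO-only wells with no growth and 100% = 10 µM 1-NA-PP1 full growth; inhibition rescues growth on 5-FOA so higher OD means more RAM inhibition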
Hck Nef HTS – inhibitors of Nef-activated human Hck kinase, primary screen, biochemical, Z-Lyte FRET, 384-well, Hck-YEEI; Recombinant Hck-YEEI plus Nef, Z-Lyte FRET kinase assay; Tyrosine-protein kinase HCK (Homo sapiens), P08631; inhibition, % at 20 µM; 220,000 compounds, 0.68% hits; AID 463187, 2010;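 active means Hck-Nef kinase inhibition above about 50%, limit read from the data; inactive means inhibition below that limit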;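 further: 0% = DMSO with Hck plus Nef and 100% = Hck alone without Nef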
Calb biofilm kill – clotrimazole potentiators killing C. albicans biofilm, primary screen, 4-compound mixtures; C. albicans biofilm persisters + clotrimazole, fluorescence viability; primary screen in compound mixtures of four per well; inhibition, % at 7.6 µM; 120,000 compounds, 0.02% hits; AID 1242, 2008;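 active means inhibition above 30.3% in the primary screen of four-compound pools, then above 30% when the compound was retested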;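 further: compounds exposed to preformed 24 h biofilms for 48 h; 0% = untreated biofilm control and 100% = clotrimazole plus chlorhexidine kill blank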
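System: C. albicans CAF4-2 wild-type biofilms; Medium: RPMI/MOPS medium, pH 7.0; Reagent: Clotrimazole, 50 µg/mL; Times: biofilm formation 24 h, compound exposure 48 h, 37 °C; Detection: 2-h Alamar Blue fluorescence, 535/590 nm excitation/emission; Evaluation: percent inhibition of biofilm viability.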
* marks the source's active call; other numbers are inactive results; nt = no result given; + = active, no number. Sampled rows, rich in hits. Any-hit rate of the full collection: about 4.6%.

SMILES | WT yeast gro inh | Arbovirus inh | NCF1 inh | RAM inhibit | Hck Nef HTS | Calb biofilm kill
Clc1ccc(/C=N/NC(=Nc2ccccc2)c2ccccn2)c(Cl)c1 | 74.1* | 6.9 | -2.3 | -0.3 | 0.5 | nt
CCSC1=NN2CCS(=O)(=O)N=C2S1 | -12.7 | 5.5 | -15.2 | 0.5 | -0.9 | 23.5
O=C1c2ccccc2C(Nc2ccc(S(=O)(=O)N3CCCCC3)cc2)N1c1ccccn1 (stereo not given) | 4.0 | 31.5* | nt | nt | 18.3 | nt
CCOc1ccc(N2C(=O)CC(Sc3nc(-c4cccs4)cc(C(F)(F)F)c3C#N)C2=O)cc1 (stereo not given) | -42.7 | 18.5 | -26.1 | 10.8* | 0.4 | nt
CSC(=S)N/N=C/c1ccc(N(C)C)cc1 | 65.6 | -11.5 | -11.7 | 1.0 | 17.8 | 8.5
COC(=O)c1c(NC(NC(=O)C(C)C)C(Cl)(Cl)Cl)sc2c1CCCC2 (stereo not given) | 76.6* | -18.7 | -15.0 | 2.8 | 1.6 | 15.7
O=C(Nc1ccc2c(c1)nc1n2CCN(Cc2ccccc2)C1)c1cccs1 | 63.2* | -4.6 | -7.6 | 1.4 | -0.4 | nt
COc1ccc2[nH]cc(CCNS(=O)(=O)Cc3ccccc3)c2c1 | -14.4 | -3.6 | -8.8 | 1.5 | 16.9 | 8.5
Cc1cccc(NCC(=O)N/N=C/c2ccc(Br)cc2)c1 | 4.1 | -11.2 | -0.9 | 0.9 | 25.9 | 12.9
Cc1cc(OCc2ccc(C(=O)NN=C3CCCC3)cc2)ccc1Cl | 71.2 | -23.1 | -17.6 | 0.0 | 4.7 | 6.9
COc1cccc(N=C2SC(C(=O)Nc3ccccc3F)CC(=O)N2C)c1 (stereo not given) | 1.2 | 5.0 | -7.0 | 5.0 | -1.1 | nt
COc1ccc(/C=C/C(=O)c2cc3c(cc2N)OCO3)cc1 | 27.5 | -7.8 | -9.1 | 0.8 | 22.6 | 7.0
Cn1c(Sc2ccc(Br)cc2)c(C=O)c2ccccc21 | -0.2 | -25.6 | -26.0 | 10.2* | 1.2 | nt
COc1cccc(C(O)c2nc3ccccc3n2C(C)C)c1 (stereo not given) | -13.8 | 13.3 | -1.2 | 0.7 | 0.6 | nt
Cc1ccc(C(=O)Nc2nc(-c3ccccc3)c(-c3ccccc3)o2)cc1 | 68.5* | -6.7 | -23.4 | 3.6 | 3.4 | 10.5
O=C(OCc1nnc(-c2ccccc2)o1)c1ccc(CO)cc1 | -8.3 | 2.1 | -7.3 | 0.1 | 22.8 | 6.0
Cn1c(=O)n(CCc2ccccc2)c(=O)c2c1nc1n2CCCN1CCc1ccccc1 | 67.1* | -23.8 | -1.9 | 3.8 | 0.7 | nt
CC1=CC(=O)c2ccccc2C1=O | 47.3 | -44.3 | 7.2 | 0.0 | -3.8 | 10.2
CCOc1cc(C(=O)CCC(=O)OCC(=O)N2c3ccccc3NC(=O)C2(C)C)ccc1O | -1.8 | 0.9 | -5.6 | 0.9 | -2.2 | nt
Cc1ccc(C2CC(c3ccc(Cl)cc3)=NNC2=O)cc1 (stereo not given) | 12.8 | -1.0 | -18.2 | -1.6 | 0.7 | nt
CN(C)c1nc(N)nc(-c2ccco2)n1 | -1.6 | 27.2 | 6.1 | 1.4 | -10.4 | nt
CCCc1sc(N)nc1-c1ccc(Cl)cc1 | 69.0* | 5.3 | -5.1 | 2.5 | 1.8 | 10.1
Cc1cc(/C=C\c2ccccc2)nc2ccccc12 | 70.6* | 0.9 | -15.5 | 1.2 | 9.9 | 25.9
Cc1ccc(S(=O)(=O)NCCSCc2ccccc2)cc1 | 14.5 | 3.9 | -12.1 | 0.8 | 1.4 | nt
O=C(OCc1csc(Nc2ccccc2)n1)c1ccc(Cl)cc1 | 75.6* | -7.8 | -36.4 | 6.9 | -2.8 | 14.8
SMILES | WT yeast gro inh | Arbovirus inh | NCF1 inh | RAM inhibit | Hck Nef HTS | Calb biofilm kill
C=CCNCCOCCOc1ccc(Cl)cc1C(C)(C)C | 35.8 | -26.1 | -1.9 | 4.3 | -10.8 | 14.5
O=C(NC1CCCC1)C1CC(c2ccc(F)cc2)=NO1 (stereo not given) | -13.7 | 2.5 | 60.2* | 0.0 | 0.1 | nt
CC1(C)Cc2c(sc(NC(=O)c3ccccc3)c2C(=O)O)CO1 | 11.5 | 12.4 | -8.8 | 2.2 | 9.3 | 4.8
COCCCn1c(SCc2nnc(-c3ccc(OC)c(OC)c3)o2)nc2ccccc2c1=O | 6.7 | -1.6 | -6.1 | 4.0 | 8.9 | 14.0
Cc1c(C(=O)OC(C)C)[nH]c2c1C(=O)CCC2 | -5.4 | 1.5 | + | -0.5 | 5.9 | nt
CCc1ccc(N(CC)C(=O)c2ccc3c(Cl)c4c(nc3c2)CCC4)cc1 | 91.0* | -4.0 | 0.0 | 3.2 | -6.5 | 8.3
Cc1ccc(-c2csc3nnc(SCC(=O)Nc4cccc(C)n4)n23)cc1 | -2.1 | 1.7 | -10.9 | 0.3 | 0.7 | nt
COc1ccc(C(=O)C(CN2CCOCC2)c2ccccc2)cc1 (stereo not given) | 33.2 | -41.3 | -2.4 | 2.2 | -1.0 | nt
CCCCCc1cc(=O)oc2c(C(CCN3CCCCC3)c3ccc4c(c3)OCO4)c(OC)cc(OC)c12 (stereo not given) | nt | nt | -4.5 | nt | 33.1 | 9.8
Cc1ccc(Nc2nc3nonc3[nH]c2=O)cc1C | -7.3 | 24.5 | -14.1 | 1.5 | -3.1 | nt
Cn1c(=O)[nH]c2ncccc21 | nt | nt | -8.6 | nt | 14.1 | 10.2
Cc1ccccc1OCc1nc(-c2ccc(NC(=O)c3ccco3)cc2)no1 | 35.5 | -5.5 | -19.4 | 2.7 | -2.6 | nt
COc1cc(S(=O)(=O)N(Cc2cccs2)CC2CCCO2)ccc1-n1cnnn1 (stereo not given) | 5.7 | 4.9 | -9.2 | 4.2 | 0.0 | nt
CC(c1cccs1)N(Cc1ccco1)C(=S)Nc1ccc(F)c(Cl)c1 (stereo not given) | 78.5* | -6.9 | -2.8 | 3.8 | -34.8 | 20.1
COCCNC(=O)c1ccccc1NC(=O)CCSc1ccccc1 | -1.3 | 0.2 | -0.8 | 1.9 | 3.5 | 12.3
Cc1ccc(NC(=O)C(Nc2cccc(C)c2)c2ccccc2)cc1 (stereo not given) | 70.4* | -5.8 | -10.4 | 3.7 | -0.5 | 15.3
COc1ccc(N(CC(=O)NCc2ccccn2)S(=O)(=O)c2ccccc2[N+](=O)[O-])c(OC)c1 | -6.6 | -1.3 | 1.0 | 0.4 | 24.6 | 16.6
O=S(=O)(Nc1cccc(-c2nc3cccnc3s2)c1)c1cccs1 | nt | nt | -13.5 | nt | 11.3 | 27.1
O=C(NCCCn1ccnc1)C(Cc1ccccc1)N1C(=O)c2ccccc2C1=O (stereo not given) | 58.4* | -2.1 | -6.1 | 0.1 | -0.6 | nt
CC(C)=C1C2CCC1C(C(=O)Nc1sc(C)c(-c3ccc(C(C)C)cc3)c1C(N)=O)C2C(=O)O (stereo not given) | 61.5* | -2.3 | -3.4 | 4.4 | 11.5 | 13.5
CCCCCCN1C=CC(=C/C=C(\C#N)C(=O)OCC)C=C1 | 21.8 | 2.7 | 33.2* | 0.1 | 3.0 | nt
COc1nccc(Nc2ccccc2)c1C#N | 2.5 | -3.6 | 44.1* | 0.3 | 1.3 | nt
Nc1nc(-c2ccccc2)c(N=Nc2cccc3ccccc23)s1 | 88.7* | -25.2 | -11.2 | 4.8 | -2.9 | 4.5
CC[n+]1ccc(/C=C/c2ccc(N(C)C)cc2)c2ccccc21 | 86.6* | -25.1 | -29.9 | 3.2 | 27.2 | 35.0*
O=C(CN1c2ccccc2Sc2ccccc21)NNC(=S)Nc1ccc(Cl)cc1Cl | 41.6 | -19.6 | 5.1 | 10.9* | 0.0 | nt
